Runt-CBFb FRET: blocks binding of human RUNX1 Runt domain to CBFb. Cerulean-Runt/Venus-CBFb FRET ratio 530/480, 1 h. AID 1496. inhibition, % at 20 µM. hit rate 0.46% among 220,000;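 active = inhibition over about 50% at 20 µM in the single-dose screen, limit read from the data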
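Buffer or medium: Tris pH 7.5 buffer with BSA. Assay system: Cerulean-labeled Runt domain protein. Amount: each fluorescent fusion protein 100 nM. Read-out basis: loss of energy transfer signal. Incubation: 1 h compound exposure, room temperature. Probe or stimulus: Venus-CBFb binding partner, 100 nM. Detection: FRET, excitation 422 nm, emission at 530 and 480 nm.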
RanGTP-Impb inh: disruptors of Ran-importin-beta complex formation – biochemical, FRET, CFP-Ran, YFP-importin-beta, homogeneous, primary screen; AID 2216; inhibition, % (no concentration beside the values); hit rate 1.1% among 300,000; cell-free CFP-Ran/YFP-importin-beta FRET ratio;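 active = more than half of the replicate wells show a fall in the fluorescence ratio signal beyond about 16%, limit read from the data, passing the limit was not always enough; inconclusive = exactly half of the replicate wells pass the set limit; inactive = fewer than half of replicates pass the limit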
Runt-SMMHC FRET: Runt domain-CBFb-SMMHC interaction inhibition; Q01196+Q13951; Cerulean-Runt/Venus-CBFb-SMMHC FRET ratio 530/480, 1 h; inhibition, % at 20 µM; hit rate 0.74% among 220,000; AID 1434;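 active = mean inhibition across duplicate retests at 20 µM reaching about 50%, limit read from the data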;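 also: inhibitors lower the FRET ratio by blocking Runt binding to CBFb-SMMHC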
Hck-Nef inh: human Hck-Nef kinase inhibition; inhibition, % at 20 µM; hit rate 0.68% among 220,000; AID 463187; P08631; Recombinant Hck-YEEI plus Nef, Z-Lyte FRET kinase assay;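 active = Hck-Nef kinase inhibition above about 50%, limit read from the data; inactive = inhibition below that limit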
Target sequence (P08631 whole entry, looked up): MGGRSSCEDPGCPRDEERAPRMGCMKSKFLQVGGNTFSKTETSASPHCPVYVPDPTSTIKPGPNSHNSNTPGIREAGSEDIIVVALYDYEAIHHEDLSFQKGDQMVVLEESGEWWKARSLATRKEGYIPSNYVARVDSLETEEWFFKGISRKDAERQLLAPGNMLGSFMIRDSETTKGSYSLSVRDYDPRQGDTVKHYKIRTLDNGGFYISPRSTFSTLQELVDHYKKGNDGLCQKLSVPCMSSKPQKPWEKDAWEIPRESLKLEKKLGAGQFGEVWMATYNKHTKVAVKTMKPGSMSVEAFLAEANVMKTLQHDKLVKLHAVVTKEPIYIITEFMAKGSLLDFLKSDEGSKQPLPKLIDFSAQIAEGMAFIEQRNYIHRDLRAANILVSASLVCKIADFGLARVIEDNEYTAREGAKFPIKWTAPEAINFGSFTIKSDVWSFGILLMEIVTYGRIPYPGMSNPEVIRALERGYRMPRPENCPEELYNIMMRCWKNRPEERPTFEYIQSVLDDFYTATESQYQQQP
Tb hexokinase: T. brucei hexokinase 1 inhibition. inhibition, % at 10 µM. recombinant TbHK1, G6PDH-coupled NADH A340. hit rate 0.11% among 220,000;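 active = inhibition of 50% or more in the single-dose primary screen; inactive = inhibition below 50%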
Runt-CBFb TRFRET: Runt-CBFb binding inhibition | shares compounds with Runt-CBFb FRET | TR-FRET RUNX1 Runt domain-CBFb binding | inhibition, % at 20 µM | hit rate 20% among 480 | AID 1502; in the data active = inhibition above about 40%
Each line names hits and unclear results; the compound was inactive in the other large screens (follow-up assays come after a bar, where shown). Only some compounds are listed: those with a hit (about 1.9% of all), similar ones and a draw of the others.

O=C(O)CCC(=O)c1cccc2ccccc12	none
CCCNC(=O)COc1coc(CN2CCN(c3ccccc3OC)CC2)cc1=O	none (no result: Runt-CBFb FRET, Runt-SMMHC FRET, Hck-Nef inh, Tb hexokinase)
CCN(CC)S(=O)(=O)c1ccc(OC)c(NS(=O)(=O)c2ccc(F)cc2)c1	Runt-CBFb FRET 50.2 | Runt-CBFb TRFRET inactive
CCOC(=O)c1c(NC(=O)c2ccccc2)sc2c1CCc1ccccc1-2	Runt-CBFb FRET 54.8 | Runt-CBFb TRFRET inactive
CCOC(=O)c1cnc2ccc(Cl)cc2c1NCCN(C)C	Runt-CBFb FRET 63.6, RanGTP-Impb inh inconclusive | Runt-CBFb TRFRET inactive
O=C(CN1CCN(c2ccccc2)CC1)Nc1cccc(C(F)(F)F)c1	Runt-CBFb FRET 59.4 | Runt-CBFb TRFRET inactive
O=C(NC(=S)N1CCN(c2ccc(C(F)(F)F)cc2[N+](=O)[O-])CC1)c1cccs1	none
O=C1CCNc2ccc(-c3ccccc3)cc21	Runt-CBFb FRET 60.4 | Runt-CBFb TRFRET 42.5
Cc1ccc(C(=O)Nc2sc3c(c2C(=O)NCc2ccco2)CCCC3)cc1	none
COc1cccc(CNC(=O)c2ccccc2-c2ccccc2)c1	none (no result: Runt-CBFb FRET, Runt-SMMHC FRET, Hck-Nef inh, Tb hexokinase)
Cc1ccc(Cn2cnc3ccccc32)cc1	Runt-CBFb FRET 53.5 | Runt-CBFb TRFRET inactive
CCc1ccccc1N1CSC2=C(C#N)C(c3ccccc3F)CC(=O)N2C1 (stereo not drawn)	Runt-CBFb FRET 59.8, RanGTP-Impb inh inconclusive, Runt-SMMHC FRET 91.9 | Runt-CBFb TRFRET inactive
O=C(Nc1cccc(S(=O)(=O)Nc2ccc(Cl)cc2)c1)c1ccc[n+]([O-])c1	none
CCOC(=O)C1=C(C)N=c2s/c(=C3\C(=O)Nc4ccccc43)c(=O)n2C1c1ccc2c(c1)OCO2 (stereo not drawn)	none
COc1ccc(C(=O)NCc2nnc(SCC(=O)Nc3nc4ccccc4s3)o2)cc1	Runt-CBFb FRET 56.7 | Runt-CBFb TRFRET inactive
O=C1OC(c2ccccc2)=N/C1=C\C=C\c1ccccc1[N+](=O)[O-]	Runt-CBFb FRET 73.7 | Runt-CBFb TRFRET inactive
Nc1nonc1-n1nnc(C(=O)N/N=C/c2cccnc2)c1-c1ccccc1	none (no result: Runt-CBFb FRET, Runt-SMMHC FRET, Hck-Nef inh, Tb hexokinase)
S=C(NCCCN1CCOCC1)NCCCN1CCOCC1	Runt-CBFb FRET 50.4 | Runt-CBFb TRFRET inactive
CCOC(=O)CN1C(=O)/C(=C/c2ccccc2Br)Oc2ccccc21	none (no result: Runt-CBFb FRET, Runt-SMMHC FRET, Hck-Nef inh, Tb hexokinase)
COc1ccc(S(=O)(=O)N2CCN(Cc3cc(OC)c(OC)c(OC)c3)CC2)cc1	none (no result: Runt-CBFb FRET, Runt-SMMHC FRET, Hck-Nef inh, Tb hexokinase)
COc1cc(C(=O)NCc2nnc(SCC(=O)Nc3nc4ccccc4s3)o2)cc(OC)c1OC	Runt-CBFb FRET 53.4 | Runt-CBFb TRFRET inactive
N=c1oc2ccc3ccccc3c2cc1-c1nnc2n1CCCCC2	Runt-CBFb FRET 51.8, Runt-SMMHC FRET 107.5 (no result: RanGTP-Impb inh) | Runt-CBFb TRFRET inactive
CCn1c(O)c(/C=N/NC(=O)c2ccncc2)c(=O)n(CC)c1=S	Runt-CBFb FRET 58.8, Runt-SMMHC FRET 63.2 | Runt-CBFb TRFRET inactive
CCCC(C)c1nnc(NC(=O)c2cc(C(=O)OC)cc([N+](=O)[O-])c2)s1 (stereo not drawn)	Runt-CBFb FRET 53.3 | Runt-CBFb TRFRET inactive
Cc1[nH]c2ccccc2c1N=Nc1ccccc1C(=O)O	Runt-CBFb FRET 52.3 | Runt-CBFb TRFRET inactive
CCOc1ccc2nc(NCCCNC(=O)c3cc(OC)c(OC)c(OC)c3)c(C#N)cc2c1	Runt-CBFb FRET 59.5, RanGTP-Impb inh 134.9, Runt-SMMHC FRET 81.1 | Runt-CBFb TRFRET inactive
C=CCOC(=O)C1=C(C)N=c2s/c(=C3\C(=O)N(CC(=O)O)c4ccccc43)c(=O)n2C1c1ccc(OC)cc1 (stereo not drawn)	Runt-CBFb FRET 53.0 | Runt-CBFb TRFRET inactive
COc1ccc(NC(=O)CSc2nc3c(cc2C#N)CN(C)CC3)cc1	none (no result: Hck-Nef inh, Tb hexokinase)
COc1ccc(C2CC(=O)N3CN(c4ccccc4F)CSC3=C2C#N)cc1OC (stereo not drawn)	Runt-CBFb FRET 51.8, Runt-SMMHC FRET 87.4 | Runt-CBFb TRFRET inactive
CC(=O)N1CCc2cc(S(=O)(=O)CCC(=O)NCCc3ccccc3)ccc21	none (no result: Runt-CBFb FRET, Runt-SMMHC FRET, Hck-Nef inh, Tb hexokinase)
NS(=O)(=O)c1ccc(N2N=C(c3ccccc3)CC2c2ccccc2)cc1 (stereo not drawn)	none
COc1ccc(C2CC(=O)N3CN(c4ccc(C)c(Cl)c4)CSC3=C2C#N)cc1 (stereo not drawn)	Runt-CBFb FRET 88.3, RanGTP-Impb inh inconclusive | Runt-CBFb TRFRET inactive
CC(=O)Nc1sc(N/N=C/c2ccc(N(C)C)cc2)nc1-c1ccc(C)cc1	RanGTP-Impb inh inconclusive
O=C(c1cccc(C(F)(F)F)c1)N1CCC2(CC1)NCCc1[nH]cnc12	none (no result: Runt-CBFb FRET, Runt-SMMHC FRET, Hck-Nef inh, Tb hexokinase)
CC(C)[C@H](CO)Nc1nc(NCc2ccc(S(N)(=O)=O)cc2)c2ncn(C(C)C)c2n1	none
COC(=O)CCC(=O)OC1(C)C(=O)C=C2C=C(c3ccsc3)OC=C2C1=O (stereo not drawn)	none (no result: Runt-CBFb FRET, Runt-SMMHC FRET, Hck-Nef inh, Tb hexokinase)
Cc1ccn(-c2cc(O)c(-n3ccc(C)n3)cc2O)n1	Runt-CBFb FRET 64.1 | Runt-CBFb TRFRET inactive
N#Cc1c2c(c(Nc3ccccc3)n3c1nc1ccccc13)CCC2	Runt-CBFb FRET 54.8, RanGTP-Impb inh 76.7, Runt-SMMHC FRET 70.5 | Runt-CBFb TRFRET inactive
CC(=O)NC(CC(=O)OC(C)C(=O)Nc1ncc(Cl)cc1Cl)c1ccccc1 (stereo not drawn)	none (no result: Runt-CBFb FRET, Runt-SMMHC FRET, Hck-Nef inh, Tb hexokinase)
O=S1(=O)C=C(Sc2nnc(-c3ccccc3)o2)c2ccccc21	none
OCCN1CCN(C(=S)c2ccc(Cl)cc2)CC1	Runt-CBFb FRET 53.1 | Runt-CBFb TRFRET inactive
Cc1cccc(C2NC(=O)c3c(sc(C)c3C)N2)c1O (stereo not drawn)	Runt-CBFb FRET 51.2 | Runt-CBFb TRFRET inactive
CC(C)(C)c1cc(C(=S)N2CCN(CCO)CC2)cc(C(C)(C)C)c1O	Runt-CBFb FRET 51.8, RanGTP-Impb inh inconclusive | Runt-CBFb TRFRET inactive
CCCn1nc(NS(C)(=O)=O)c2cc3cccc(C)c3nc21	none
O=C(CN(C(=O)CCC(=O)Nc1nccs1)c1ccc(F)cc1)NCc1ccccc1	none (no result: Runt-CBFb FRET, Runt-SMMHC FRET, Hck-Nef inh, Tb hexokinase)
C=CCn1c(N)c(C(=O)OC(C)(C)C)c2nc3ccccc3nc21	Runt-CBFb FRET 69.8, RanGTP-Impb inh 29.4, Runt-SMMHC FRET 95.2 | Runt-CBFb TRFRET inactive
CCCOP(=O)(c1ccc(N(C)C)cc1)C(Nc1ccccc1)c1ccc(C)cc1 (stereo not drawn)	none
Cc1onc(-c2ccccc2Cl)c1C(=O)OCn1nnc2ccccc2c1=O	none
NC(=S)N/N=C/c1ccc(-c2cc(Cl)cc(Cl)c2)o1	Runt-CBFb FRET 51.5 | Runt-CBFb TRFRET inactive
CCCn1nc(NC(=O)c2cccs2)c2cc3cccc(C)c3nc21	Runt-CBFb FRET 63.6, RanGTP-Impb inh 94.9, Runt-SMMHC FRET 85.1 | Runt-CBFb TRFRET inactive
CCOc1ccccc1C(=O)NCC(=O)NNC(=O)c1cccc(S(=O)(=O)Nc2ccc(OC)cc2)c1	none (no result: Runt-CBFb FRET, Runt-SMMHC FRET, Hck-Nef inh, Tb hexokinase)
COc1ccc(OCC(=O)OC(C)CN2CCCCC2)cc1 (stereo not drawn)	none (no result: Runt-CBFb FRET, Runt-SMMHC FRET, Hck-Nef inh, Tb hexokinase)
Cc1nn(-c2ccccc2)cc1C(c1c(N)[nH]c(=S)[nH]c1=O)c1c(N)[nH]c(=S)[nH]c1=O	Runt-CBFb FRET 55.8 | Runt-CBFb TRFRET 57.5
CCOC(=O)N1CCN(C(=O)COC(=O)C2CCN(S(=O)(=O)c3ccc(C)c(C)c3)CC2)CC1	none (no result: Runt-CBFb FRET, Runt-SMMHC FRET, Hck-Nef inh, Tb hexokinase)

Screens from PubChem.
